One compound from ChEMBL document CHEMBL3526053, “Species-dependent uptake of glycylsarcosine but not oseltamivir in Pichia pastoris expressing the rat, mouse, and human intestinal peptide transporter PEPT1” (Drug Metab Dispos, 2012) can be followed below.

What all share (format): ADME
The target of data set [1] is T1, Solute carrier family 15 member 1 (Homo sapiens, UniProt P46059).
T1 sequence (P46059 whole entry): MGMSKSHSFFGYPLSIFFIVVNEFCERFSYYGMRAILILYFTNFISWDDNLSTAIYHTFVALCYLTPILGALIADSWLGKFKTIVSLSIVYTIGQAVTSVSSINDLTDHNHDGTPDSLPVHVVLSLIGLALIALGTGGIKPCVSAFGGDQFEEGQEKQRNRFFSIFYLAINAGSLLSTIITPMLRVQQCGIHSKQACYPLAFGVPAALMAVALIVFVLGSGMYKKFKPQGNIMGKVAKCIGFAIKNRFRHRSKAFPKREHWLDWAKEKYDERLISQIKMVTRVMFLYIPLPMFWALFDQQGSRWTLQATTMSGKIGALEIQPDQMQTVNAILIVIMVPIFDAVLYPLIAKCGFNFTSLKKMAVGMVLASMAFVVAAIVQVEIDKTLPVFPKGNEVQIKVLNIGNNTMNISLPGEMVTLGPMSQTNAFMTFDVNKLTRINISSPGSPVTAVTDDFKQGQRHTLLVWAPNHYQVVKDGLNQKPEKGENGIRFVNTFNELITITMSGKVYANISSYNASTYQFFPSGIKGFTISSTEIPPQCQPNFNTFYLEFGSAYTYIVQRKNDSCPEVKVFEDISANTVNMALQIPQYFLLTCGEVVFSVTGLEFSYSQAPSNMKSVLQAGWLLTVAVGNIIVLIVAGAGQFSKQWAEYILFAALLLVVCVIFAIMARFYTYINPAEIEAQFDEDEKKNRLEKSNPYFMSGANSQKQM
In words: Drug uptake in Pichia pastoris GS115 expressing human recombinant PEPT1 at 5 uM after 30s by dual-channel liquid scintillation counting analysis in presence of cephalothin relative to control. The settings on record: 0.5 min. The essentials: (§1)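 [3H]GlySar 5.0 µM final, 30-s uptake at 24°C in 100 mM potassium phosphate pH 6.5, with or without a potential inhibitor at 10 mM. Cells are methanol-induced transformants. Values are vector-subtracted and expressed as percent of buffer control. Mean ± SE (n=3). ANOVA with Dunnett's test.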

Data set [2] has as its target T1, Solute carrier family 15 member 1. In words: Drug uptake in Pichia pastoris GS115 expressing human recombinant PEPT1 at 5 uM after 30s by dual-channel liquid scintillation counting analysis relative to control. The settings on record: 0.5 min. In a few lines: as §1
The target in a further data set is T2, PEPT1 (Rattus norvegicus, UniProt P51574).
T2 sequence (P51574 whole entry): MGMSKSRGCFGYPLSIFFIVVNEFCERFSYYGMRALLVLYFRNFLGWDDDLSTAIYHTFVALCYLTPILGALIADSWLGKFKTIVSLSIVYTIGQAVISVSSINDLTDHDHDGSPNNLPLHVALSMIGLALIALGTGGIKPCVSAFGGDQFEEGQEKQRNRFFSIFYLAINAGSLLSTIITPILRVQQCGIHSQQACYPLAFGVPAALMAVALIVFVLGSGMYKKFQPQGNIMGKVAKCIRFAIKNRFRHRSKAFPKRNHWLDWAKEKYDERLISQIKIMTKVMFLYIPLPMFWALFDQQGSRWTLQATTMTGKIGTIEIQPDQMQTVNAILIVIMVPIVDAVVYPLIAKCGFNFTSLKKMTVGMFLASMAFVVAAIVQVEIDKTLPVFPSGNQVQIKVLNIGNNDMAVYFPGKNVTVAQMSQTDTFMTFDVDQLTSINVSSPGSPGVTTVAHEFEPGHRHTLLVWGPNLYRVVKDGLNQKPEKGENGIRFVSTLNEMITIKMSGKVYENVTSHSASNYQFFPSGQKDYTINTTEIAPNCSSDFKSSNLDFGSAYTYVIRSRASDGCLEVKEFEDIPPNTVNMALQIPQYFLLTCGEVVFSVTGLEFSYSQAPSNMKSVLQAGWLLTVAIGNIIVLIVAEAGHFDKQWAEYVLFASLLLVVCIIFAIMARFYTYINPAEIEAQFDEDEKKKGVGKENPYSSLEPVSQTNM
The data set is described as follows: Drug uptake in Pichia pastoris GS115 expressing rat recombinant PEPT1 at 5 uM after 30 mins by dual-channel liquid scintillation counting analysis relative to vector control. The settings on record: read-out: FC. In a few lines: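 5.0 µM radiolabelled substrate ([3H]GlySar or [14C]oseltamivir) is incubated 30 min at 24°C with induced transformants in 100 mM potassium phosphate pH 6.5. Cell-associated radioactivity is counted by scintillation after standing 24 h and normalised to OD600. Results are compared with pPIC3.5K vector-alone cells. Mean ± SE (n=6).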

The target in data set [3] is T3, Solute carrier family 15 member 1 (Mus musculus, UniProt Q9JIP7).
T3 sequence (Q9JIP7 whole entry): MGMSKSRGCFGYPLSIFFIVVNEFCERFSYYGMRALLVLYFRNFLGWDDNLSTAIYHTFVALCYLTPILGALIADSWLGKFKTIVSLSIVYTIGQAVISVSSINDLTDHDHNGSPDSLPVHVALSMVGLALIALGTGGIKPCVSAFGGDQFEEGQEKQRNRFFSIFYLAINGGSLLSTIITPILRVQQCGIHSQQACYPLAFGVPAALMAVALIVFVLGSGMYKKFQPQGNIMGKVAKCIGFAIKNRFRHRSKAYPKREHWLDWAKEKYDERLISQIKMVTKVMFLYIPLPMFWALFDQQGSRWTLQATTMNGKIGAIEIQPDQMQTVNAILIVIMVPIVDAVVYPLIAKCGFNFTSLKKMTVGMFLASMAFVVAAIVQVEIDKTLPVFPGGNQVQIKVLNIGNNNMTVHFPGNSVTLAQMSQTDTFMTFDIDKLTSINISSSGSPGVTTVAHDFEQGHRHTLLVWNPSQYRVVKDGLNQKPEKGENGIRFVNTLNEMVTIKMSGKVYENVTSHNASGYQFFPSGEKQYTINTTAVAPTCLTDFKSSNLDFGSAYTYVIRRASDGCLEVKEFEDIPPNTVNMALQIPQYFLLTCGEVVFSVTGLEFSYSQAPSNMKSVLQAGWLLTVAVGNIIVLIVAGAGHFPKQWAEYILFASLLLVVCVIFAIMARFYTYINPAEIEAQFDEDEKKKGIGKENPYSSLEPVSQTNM
In words: Drug uptake in Pichia pastoris GS115 expressing mouse recombinant PEPT1 at 5 uM after 30s by dual-channel liquid scintillation counting analysis in presence of glycine relative to control. Particulars: in vivo, 0.5 min. The essentials: as §1

For data set [4], the target named is T4, Solute carrier family 15 member 1 (Rattus norvegicus, UniProt P51574).
T4 sequence (P51574 whole entry): T2 sequence (P51574 whole entry)
In words: Drug uptake in Pichia pastoris GS115 expressing rat recombinant PEPT1 at 5 uM after 30s by dual-channel liquid scintillation counting analysis in presence of L-histidine relative to control. Particulars: in vivo, 0.5 min. The essentials: as §1

Data set [5] has as its target T4, Solute carrier family 15 member 1. In words: Drug uptake in Pichia pastoris GS115 expressing rat recombinant PEPT1 at 5 uM after 30s by dual-channel liquid scintillation counting analysis in presence of elacridar relative to control. The settings on record: 0.5 min. The essentials: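 Rat PEPT1 (pPIC3.5K-rPept1) in GS115 His+Mut+ transformant, methanol-induced 20-24 hr in BMMY at 30°C, washed into 100 mM potassium phosphate pH 6.5. [3H]GlySar final 5.0 µM with inhibitor at 10 mM, 30 sec at 24°C. Counts taken by liquid scintillation after 24 hr standing. Values are vector-subtracted and given as % of buffer control. Mean ± SE, n=3.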

On to `[3H]C(C(=O)O)N(C)C(=O)CN` (stereo unspecified), for which the Drug uptake in data set [1] amounted to 84.8%; in data set [2] it was 100%; in data set [3], 104%; in data set [4], 113%; in data set [5], 119%. For the same compound, the uptake ratio at 0.5 h, 5 µM on PEPT1 came to 100.
